Measurements: ChEMBL document CHEMBL3392964, “Design, synthesis, and evaluation of novel imidazo[1,2-a][1,3,5]triazines and their derivatives as focal adhesion kinase inhibitors with antitumor activity” (J Med Chem, 2015)
Active and inactive are the calls of the source. The calls are words filed in the database; no cut-off is given here.

How the values were obtained:
[1] = test system: U-87MG ATCC; test: Antimigratory activity in human U87MG cells after 30 mins by boyden chamber assay; format: functional, cell-based
[2] = Cell cycle arrest in human HCT116 cells at < 0.5 uM after 24 hrs by propidium iodide staining-based flow cytometry; format: functional; conditions: HCT-116
Summary of the method: (§1)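 Cells plated at 10^5 per well, left overnight, then exposed 24 h to compound or vehicle; stained 15 min at 37 °C with propidium iodide/Triton buffer; DNA content by flow cytometry, phase distribution fitted by Dean–Jett–Fox; HCT-116 at 0.3–0.5 μM, U87-MG at 0.3–3 μM; significance by unpaired Student's t test; one representative experiment.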

[3] = test system: HCT-116; test: Induction of apoptosis in human HCT116 cells assessed as late apoptotic cells at 0.5 uM after 24 hrs by Annexin V-PE/7-AAD staining-based FACS analysis (reference value: 1.22%); format: functional
[4] = target: Insulin receptor (Homo sapiens) (UniProt P06213); test: Inhibition of human recombinant IR using poly[Glu:Tyr] as substrate at 1 uM by [gamma-33P]ATP-based assay
Summary of the method: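 Radioactive kinase assay with [γ33P]ATP and human recombinant kinase, compound tested at 1 μM.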

[5] = test system: U-87 MG; test: Reduction of cell adherence in human U87MG cells after 30 mins by toluidine blue staining-based […]; format: functional; conditions: U-87MG ATCC
Summary of the method: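 U87-MG cells grown in 10% serum, trypsinised, diluted to 100 000 cells/mL in 10% serum medium, then treated 30 min with compound or DMSO. 20 000 cells per well allowed to attach 1 h. Fixed in 4% paraformaldehyde 30 min, stained with 0.1% toluidine blue in 4% PFA 30 min, washed, OD read at 620 nm for attached cells.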

[6] = test system: U-87MG ATCC; test: Antiinvasive activity in human U87MG cells after 30 mins by boyden chamber assay; format: functional, cell-based
[7] = test system: U-87 MG; test: Induction of apoptosis in human U87MG cells assessed as late apoptotic cells at 3 uM after 24 hrs by Annexin V-PE/7-AAD staining-based FACS analysis (reference value: 1.59%); format: functional, U-87MG ATCC
[8] = Cell cycle arrest in human U87MG cells assessed as accumulation at G0/G1 phase at 3 uM after 24 hrs by propidium iodide staining-based flow cytometry (reference value: 61.7%); format: functional; conditions: U-87MG ATCC; summary of the method: as §1
[9] = Cell cycle arrest in human HCT116 cells assessed as accumulation at G2/M phase at 0.5 uM after 24 hrs by propidium iodide staining-based flow cytometry (reference value: 14.6%); format: functional; conditions: HCT-116; summary of the method: as §1
[10] = Cell cycle arrest in human HCT116 cells assessed as accumulation at G0/G1 phase at 0.5 uM after 24 hrs by propidium iodide staining-based flow cytometry (reference value: 63.8%); format: functional; conditions: HCT-116; summary of the method: as §1
[11] = Antiproliferative activity against human PC3 cells after 48 hrs by WST-1 assay; format: functional, cell-based; conditions: PC-3, 48 h
Summary of the method: (§2)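 Exponentially growing cells in DMEM/10% FBS seeded at 5 × 10^3 per well, left overnight, then exposed 48 h to compounds diluted from DMSO; WST-1 added for 2 h, absorbance at 450 nm (reference 620 nm); viability as ratio to DMSO controls; three independent experiments, triplicate points; IC50 by nonlinear regression (log inhibitor vs normalized response, variable slope).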

[12] = Antiproliferative activity against human U87MG cells after 48 hrs by WST-1 assay; format: functional, cell-based, U-87MG ATCC; conditions: U-87 MG; summary of the method: as §2
[13] = target: Focal adhesion kinase 1 (Homo sapiens, UniProt Q05397); test: Inhibition of FAK (unknown origin) using ULight-poly GT as substrate after 1.6 hrs by TR-FRET assay
[14] = (§3) Inhibition of colony formation in human HCT116 cells after 2 weeks by crystal violet staining-based assay; format: functional, cell-based; conditions: HCT-116, 336 h
Summary of the method: (§4)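 Seeding: 250 cells per well for HCT-116, 300 for U87MG, MDA-MB-231 and PC-3; incubated overnight, then exposed to a range of concentrations for 2 weeks. Fixed in 4% paraformaldehyde 30 min at room temperature, stained with 0.1% crystal violet. Colonies over 50 cells counted; colony formation rate calculated; IC50 by nonlinear regression.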

[15] = test system: HCT-116; test: as §3; format: functional, cell-based; summary of the method: as §4
[16] = Cell cycle arrest in human U87MG cells assessed as accumulation at S phase at 3 uM after 24 hrs by propidium iodide staining-based flow cytometry (reference value: 16%); format: functional; conditions: U-87MG ATCC; summary of the method: as §1
[17] = test system: HCT-116; test: Induction of apoptosis in human HCT116 cells at < 0.5 uM after 24 hrs by Annexin V-PE/7-AAD staining-based FACS analysis; format: functional, cell-based

Insulin receptor (Homo sapiens), sequence (P06213 28-758 limits assumed): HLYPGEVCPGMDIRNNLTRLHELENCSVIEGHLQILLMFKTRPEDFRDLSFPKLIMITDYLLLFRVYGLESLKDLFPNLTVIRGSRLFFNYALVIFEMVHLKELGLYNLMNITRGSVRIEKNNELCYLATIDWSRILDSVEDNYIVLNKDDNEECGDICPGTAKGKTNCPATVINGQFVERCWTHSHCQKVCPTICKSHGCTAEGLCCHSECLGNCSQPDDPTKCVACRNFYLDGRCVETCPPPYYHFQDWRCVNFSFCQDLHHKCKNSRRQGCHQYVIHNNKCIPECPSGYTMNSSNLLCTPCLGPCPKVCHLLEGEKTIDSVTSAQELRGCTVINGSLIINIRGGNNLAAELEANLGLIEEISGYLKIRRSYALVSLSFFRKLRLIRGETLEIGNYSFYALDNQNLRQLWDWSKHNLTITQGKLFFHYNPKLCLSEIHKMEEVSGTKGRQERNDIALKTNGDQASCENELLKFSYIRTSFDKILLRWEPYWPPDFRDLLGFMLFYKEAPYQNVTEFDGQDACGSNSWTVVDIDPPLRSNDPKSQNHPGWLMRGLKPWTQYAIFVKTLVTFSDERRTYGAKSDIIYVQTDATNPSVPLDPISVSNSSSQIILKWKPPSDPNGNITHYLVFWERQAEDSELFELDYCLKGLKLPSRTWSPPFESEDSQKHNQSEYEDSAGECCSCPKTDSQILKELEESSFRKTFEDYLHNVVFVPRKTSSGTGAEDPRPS
Insulin receptor (Homo sapiens), sequence (P06213 763-1382 limits assumed): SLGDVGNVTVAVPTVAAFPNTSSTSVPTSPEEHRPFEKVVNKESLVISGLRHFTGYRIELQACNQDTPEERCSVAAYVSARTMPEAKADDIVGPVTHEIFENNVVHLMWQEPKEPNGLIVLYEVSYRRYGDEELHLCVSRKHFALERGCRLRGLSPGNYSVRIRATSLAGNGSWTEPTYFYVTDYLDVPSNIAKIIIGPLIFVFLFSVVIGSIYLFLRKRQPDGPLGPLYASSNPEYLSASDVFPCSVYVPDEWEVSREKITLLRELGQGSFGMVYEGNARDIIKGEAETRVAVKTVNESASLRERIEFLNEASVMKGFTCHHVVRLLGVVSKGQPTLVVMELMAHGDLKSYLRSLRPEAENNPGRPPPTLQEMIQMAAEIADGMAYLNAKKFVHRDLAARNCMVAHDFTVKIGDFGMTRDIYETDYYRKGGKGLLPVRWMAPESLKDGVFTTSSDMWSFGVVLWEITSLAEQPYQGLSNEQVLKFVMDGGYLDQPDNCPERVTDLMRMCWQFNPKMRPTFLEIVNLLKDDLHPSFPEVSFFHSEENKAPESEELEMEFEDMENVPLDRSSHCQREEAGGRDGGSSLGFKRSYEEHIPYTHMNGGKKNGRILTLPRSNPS
Focal adhesion kinase 1, sequence (Q05397 whole entry): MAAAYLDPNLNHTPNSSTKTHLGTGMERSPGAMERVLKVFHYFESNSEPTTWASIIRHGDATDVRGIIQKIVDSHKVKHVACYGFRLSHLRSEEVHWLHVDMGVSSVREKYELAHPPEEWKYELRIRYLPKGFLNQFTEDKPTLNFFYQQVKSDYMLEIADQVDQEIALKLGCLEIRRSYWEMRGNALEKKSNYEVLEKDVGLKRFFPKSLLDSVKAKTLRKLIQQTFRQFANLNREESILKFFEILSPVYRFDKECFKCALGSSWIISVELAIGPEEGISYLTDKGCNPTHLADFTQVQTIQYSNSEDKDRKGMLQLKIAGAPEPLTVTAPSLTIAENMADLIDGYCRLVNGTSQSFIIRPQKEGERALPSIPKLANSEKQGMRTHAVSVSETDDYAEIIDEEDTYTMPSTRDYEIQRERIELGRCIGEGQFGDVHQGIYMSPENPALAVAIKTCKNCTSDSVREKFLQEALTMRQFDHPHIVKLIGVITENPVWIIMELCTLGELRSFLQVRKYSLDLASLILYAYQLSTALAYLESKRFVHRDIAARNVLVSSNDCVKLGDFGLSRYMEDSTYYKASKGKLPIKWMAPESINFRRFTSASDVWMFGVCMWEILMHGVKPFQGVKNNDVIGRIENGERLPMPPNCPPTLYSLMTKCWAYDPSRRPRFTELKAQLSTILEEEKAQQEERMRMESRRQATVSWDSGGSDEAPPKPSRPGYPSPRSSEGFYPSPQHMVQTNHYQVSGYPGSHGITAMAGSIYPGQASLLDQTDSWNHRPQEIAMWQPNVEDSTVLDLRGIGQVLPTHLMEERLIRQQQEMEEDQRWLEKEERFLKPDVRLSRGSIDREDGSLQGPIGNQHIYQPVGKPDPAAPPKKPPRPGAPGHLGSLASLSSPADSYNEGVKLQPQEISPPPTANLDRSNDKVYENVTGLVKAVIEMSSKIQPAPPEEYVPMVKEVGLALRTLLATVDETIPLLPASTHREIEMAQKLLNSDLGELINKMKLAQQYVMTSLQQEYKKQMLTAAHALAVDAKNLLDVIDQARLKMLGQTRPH

C=COC(=O)NCc1ccc(Nc2nc(Nc3ccccc3C(=O)NC)n3ccnc3n2)cc1
Activity [1]: Dose-dependent effect | Activity [2]: Active | Activity [3]: 16.1% | inhibition [4]: inactive | Activity [5]: Dose-dependent effect | Activity [6]: Dose-dependent effect | Activity [7]: 0.997% | Activity [8]: 34.3% | Activity [9]: 54.7% | Activity [10]: 29.9% | IC50 [11]: 0.29 µM | IC50 [12]: 2.89 µM | IC50 [13]: 0.05 µM | IC50 [14]: 0.13 µM | inhibition [15]: Dose-dependent effect | Activity [16]: 5.08% | Activity [17]: Active
